OX1R antag-1 – human HCRTR1 antagonism. O43613. CHO/OX1R cells, Fluo-8 calcium fluorescence, orexin A. hit rate 0.43% among 330,000. AID 434989. inhibition, % at 5 µM;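 active means inhibition above its plate's threshold, mean inhibition of all tested compounds on the plate plus 3 SD, cut at about 37% in these data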
Target sequence (O43613 whole entry, looked up): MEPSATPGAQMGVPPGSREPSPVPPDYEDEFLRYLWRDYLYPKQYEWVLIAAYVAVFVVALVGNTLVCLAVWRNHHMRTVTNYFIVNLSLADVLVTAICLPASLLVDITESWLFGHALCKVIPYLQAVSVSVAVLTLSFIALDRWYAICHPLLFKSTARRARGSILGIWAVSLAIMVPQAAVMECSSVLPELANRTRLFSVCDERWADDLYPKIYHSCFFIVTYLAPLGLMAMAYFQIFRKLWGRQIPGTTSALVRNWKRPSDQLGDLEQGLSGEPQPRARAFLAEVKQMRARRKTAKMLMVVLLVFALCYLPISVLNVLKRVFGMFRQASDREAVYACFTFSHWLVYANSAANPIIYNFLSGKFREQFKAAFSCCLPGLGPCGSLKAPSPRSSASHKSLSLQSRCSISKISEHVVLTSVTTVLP
V1R ag counter – counter-screen for oxytocin receptor agonists: human V1a receptor agonists; hit rate 0.25% among 320,000; CHO-V1R cells, Fluo-8 calcium fluorescence, agonist mode; 0% DMSO, 100% 3 nM vasopressin; activation, % at 3 µM; AID 2797; P37288;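 active means activation above the mean activation of all tested compounds plus 3 SD, per screening run, cut at about 20% in these data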;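 further: signal is peak over basal fluorescence ratio across a 100 second FLIPR read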
OX1R antag-2 – antagonists of human orexin 1 receptor (OX1R); inhibition, % at 6.6 µM; OX1R-expressing cells, FRET antagonist read-out; hit rate 1.8% among 330,000; O43613; AID 485270; in the data active means inhibition mostly above about 38%, no sharp cut-off; inactive means mostly below about 40%
OXTR potentiator – potentiates the human oxytocin receptor response. P30559. CHO-OTR cells, Fluo-8 calcium fluorescence, potentiator mode; 0% = oxytocin EC15, 100% = EC100. activation, % at 3 µM. hit rate 0.061% among 320,000. AID 2445;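 active means activation above that plate's cutoff, the mean activation of tested compounds plus 3 SD, cut at about 6.6% in these data, passing the limit was not always enough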
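Material: human OTR in CHO cells. Compound: 3.0 µM, one dose. Timing: compound 6 min at room temperature before oxytocin, 100 s read. Evaluation: % activation of max/min ratio relative to oxytocin controls. Replication: single well per compound, singlicate. Signal: Fluo-8 calcium dye fluorescence.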
CHO parental Ca – counter-screen: ATP calcium response change in parental CHO cells. inhibition, % at 5.6 µM. hit rate 0.63% among 330,000. parental CHO-K1, ATP-induced calcium, Fluo-8 fluorescence;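 active means inhibition above that plate's mean sample inhibition plus 3 SD, cut at about 26% in these data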
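material = parental CHO cells | also added = ATP as calcium-mobilizing challenge | dosing = single point at 5.6 µM | detection = intracellular calcium via Fluo-8 no-wash fluorescent dye | read-out = % inhibition | benchmarks = low control ATP plus DMSO, high control DMSO only | repeats = one well per compound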
OXTR ag – human OXTR agonism. P30559. CHO-OTR cells, Fluo-8 calcium fluorescence; normalized: DMSO 0%, oxytocin 100%. activation, % at 3 µM. hit rate 0.32% among 320,000. AID 2435;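 active means activation above the mean of all tested compounds plus 3 SD, cutoff set per screening run, cut at about 20% in these data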;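 further: peak over basal fluorescence ratio from a 100 s FLIPR kinetic read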
V1aR agonist cf – confirmation of human vasopressin V1a receptor agonists. CHO-V1R cells, Fluo-8 calcium fluorescence, agonist. shares compounds with V1R ag counter. activation, % at 3 µM. AID 434964. hit rate 20% among 180;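 active means average activation exceeds primary screen hit cutoff, cut at about 21% in these data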;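 further: peak over basal fluorescence ratio during a 100 s FLIPR read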
OXTR counter – activates oxytocin receptor in V1a agonist counter-screen | activation, % at 3 µM | CHO-OTR cells, Fluo-8 calcium fluorescence | shares compounds with V1R ag counter | hit rate 10% among 180;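 active means mean activation over three repeats above the cutoff from the earlier oxytocin receptor agonist screen, cut at about 20% in these data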;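 further: peak over minimum fluorescence ratio within a 100 second FLIPR read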
Hits are given with their value; – = inactive; · = not tested or not shown. This is a sample that favours compounds with a hit; in the whole collection about 2.7% have one here.

SMILES | OX1R antag-1 | V1R ag counter | OX1R antag-2 | OXTR potentiator | CHO parental Ca | OXTR ag | V1aR agonist cf | OXTR counter
O=C(CCNC(=O)C1CCN(S(=O)(=O)c2ccccc2)CC1)Nc1ccccc1 | – | – | – | – | – | – | · | ·
COC(=O)C(/C=N/OCc1ccc([N+](=O)[O-])cc1)NC(=O)c1ccccc1 (stereo unspecified) | – | 24.7 | – | – | – | – | – | –
CNC(=O)COC(=O)c1c2c(nc3ccccc13)CCC2 | – | – | – | – | – | – | · | ·
CCOC(=O)C(CC(=O)O)=C(c1ccccc1)c1ccccc1 | – | 20.9 | – | – | – | – | – | –
COc1cccc(Nc2nc(C)nc3c2oc2ccccc23)c1 | – | – | – | – | – | – | · | ·
Cn1c(C=O)c(C#Cc2ccccc2)c2ccccc21 | – | – | – | – | – | – | · | ·
O=C(NCC1CCCN(C(=O)CN2CCCCC2)C1)c1ccccc1Cl (stereo unspecified) | – | – | – | – | – | – | · | ·
CC(NC(=O)Nc1ccc(Cl)c(Cl)c1)C(c1ccccc1)N1CCOCC1 (stereo unspecified) | – | 44.2 | – | – | – | – | 24.9 | –
Brc1cccc(C=Nc2cccc3ncccc23)c1 | – | – | – | – | – | – | · | ·
CCOc1ccc(NC2=NCC(=O)N2CCc2ccccc2)cc1 | – | 20.4 | – | – | – | – | – | –
O=C(O)c1cccc(CSc2nc(-c3ccc(Cl)cc3)cc(C(F)(F)F)n2)c1 | – | 21.4 | – | – | – | – | – | –
Cc1ccc(/C=N/NC(=O)c2nnn(-c3nonc3N)c2-c2ccc3c(c2)OCO3)s1 | – | 29.6 | 43.0 | – | – | – | – | –
Cc1cc(C)c(C)c(SCC(=O)Nc2oc(C)c3c(C)n[nH]c(=O)c23)c1C | – | – | – | – | – | – | · | ·
NS(=O)(=O)c1ccc2nc(NC(=O)Nc3ccc(F)cc3)sc2c1 | – | 24.3 | – | – | – | – | – | –
CCc1ccc(N=Nc2ccc(O)c3[nH]cnc23)cc1 | 46.5 | 23.0 | – | – | – | – | 25.6 | –
NC(=O)c1ccsc1NC(=O)COC(=O)Cc1c[nH]c2ccccc12 | – | – | – | – | – | – | · | ·
CCOC(=O)c1csc(NC(=O)COc2ccc(Cl)cc2Cl)n1 | – | 22.3 | – | – | – | – | – | –
CCCCCCCCCCC[N+](C)(C)CC/C=C1/c2ccccc2Sc2ccc(Cl)cc21 | – | 38.2 | – | – | – | – | – | –
O=C(NNC(=S)NC(=O)c1ccco1)c1ccc(F)cc1 | – | 29.0 | – | – | – | – | – | –
COc1ccc(OC)c(C2=NS(=O)(=O)N(C)C(C(=O)NCc3cccs3)=C2)c1 | – | 22.0 | – | – | – | – | – | 25.0
Cc1ccc(C(=O)NNC(=O)c2ccc(-n3cncn3)c([N+](=O)[O-])c2)cc1 | – | – | – | – | – | – | · | ·
COc1cccc(CN2C(=O)NC3(CCCCCC3)C2=O)c1 | – | – | – | – | – | – | · | ·
CC(=O)Nc1ccc(Nc2nnc(-c3ccc(C)c(S(=O)(=O)NCC4CCCO4)c3)c3ccccc23)cc1 (stereo unspecified) | – | – | – | – | – | – | · | ·
COc1ccc(NC(=O)c2c(-c3c(Cl)cccc3Cl)noc2C)c(OC)c1 | – | – | – | – | – | – | · | ·
COC(=O)c1ccc(CO/N=C/c2cccc([N+](=O)[O-])c2)cc1 | – | – | – | – | – | – | · | ·
Cc1nnc(-c2ccccc2)c(=O)n1/N=C/c1c(O)ccc2ccccc12 | – | 25.0 | – | – | – | – | 23.8 | 21.6

Assay outcomes from PubChem BioAssay.
